Values after ≈ are worked out from the molar mass of the structure shown.
Experiments:
Klebsiella pneumoniae [1] = assay: Synergistic antibacterial activity against Klebsiella pneumoniae jefferson 1775 producing OXA-48 assessed as cefepime MIC at 4 ug/ml by broth microdilution method; type: functional; details: dose 4 µg/ml
Acinetobacter baumannii [2] = assay: Synergistic antibacterial activity against Acinetobacter baumannii PR474 producing OXA-23/24/40 assessed as cefepime MIC at 8 ug/ml by broth microdilution method; type: functional; details: dose 8 µg/ml
[3] = Inhibition of bacteria ADC-7 assessed as apparent inhibition constant using nitrocefin as substrate
Bacteria = assay: Inhibition of bacteria ADC-7 assessed as second order rate constant K2/K using nitrocefin as substrate
Klebsiella pneumoniae [4] = assay: Synergistic antibacterial activity against Klebsiella pneumoniae 1354/2241 producing KPC-3 assessed as cefepime MIC at 8 ug/ml by broth microdilution method; type: functional; details: dose 8 µg/ml
Method in brief: (§1)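 Broth microdilution per CLSI guidelines, using custom frozen panels. […] Each partner drug was also tested alone. MICs were run in triplicate and the modal value is reported.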

Acinetobacter baumannii [5] = assay: Synergistic antibacterial activity against ADC deleted Acinetobacter baumannii transfected with pWH1266 OXA-23 assessed as cefepime MIC at 4 ug/ml by broth microdilution method; type: functional; details: dose 4 µg/ml
Klebsiella pneumoniae [6] = assay: Synergistic antibacterial activity against Klebsiella pneumoniae 1084/1957 producing KPC-3 assessed as meropenem MIC at 8 ug/ml by broth microdilution method; type: functional; details: dose 8 µg/ml; method in brief: as §1
Pseudomonas aeruginosa [7] = assay: Antibacterial activity against Pseudomonas aeruginosa 839 by broth microdilution method; type: functional
Acinetobacter baumannii [8] = assay: Synergistic antibacterial activity against Acinetobacter baumannii PR440 producing OXA-23/24/40 assessed as cefepime MIC at 4 ug/ml by broth microdilution method; type: functional; details: dose 4 µg/ml
Pseudomonas aeruginosa [9] = assay: Synergistic antibacterial activity against Pseudomonas aeruginosa CL232 assessed as meropenem MIC at 8 ug/ml by broth microdilution method; type: functional; details: dose 8 µg/ml
Escherichia coli [10] = assay: Synergistic antibacterial activity against Escherichia coli DH10B assessed as meropenem MIC at 4 ug/ml by broth microdilution method; type: functional; details: dose 4 µg/ml
Acinetobacter baumannii [11] = assay: Synergistic antibacterial activity against Acinetobacter baumannii PR420 producing OXA-23/24/40 assessed as meropenem MIC at 8 ug/ml by broth microdilution method; type: functional; details: dose 8 µg/ml
Klebsiella pneumoniae [12] = assay: Synergistic antibacterial activity against Klebsiella pneumoniae 1108/1989 producing KPC-3 assessed as cefepime MIC at 8 ug/ml by broth microdilution method; type: functional; details: dose 8 µg/ml; method in brief: as §1
Pseudomonas aeruginosa [13] = assay: Synergistic antibacterial activity against Pseudomonas aeruginosa CL232 assessed as cefepime MIC at 8 ug/ml by broth microdilution method; type: functional; details: dose 8 µg/ml
Klebsiella pneumoniae [14] = assay: Synergistic antibacterial activity against Klebsiella pneumoniae CAV 1636 producing OXA-181 assessed as cefepime MIC at 4 ug/ml by broth microdilution method; type: functional; details: dose 4 µg/ml
Klebsiella pneumoniae [15] = assay: Synergistic antibacterial activity against Klebsiella pneumoniae 440/1360 producing KPC-2 assessed as meropenem MIC at 8 ug/ml by broth microdilution method; type: functional; details: dose 8 µg/ml; method in brief: as §1
Pseudomonas aeruginosa [16] = assay: Synergistic antibacterial activity against Pseudomonas aeruginosa 795 assessed as meropenem MIC at 4 ug/ml by broth microdilution method; type: functional; details: dose 4 µg/ml
Acinetobacter baumannii [17] = assay: Synergistic antibacterial activity against Acinetobacter baumannii PR448 producing OXA-23 assessed as meropenem MIC at 8 ug/ml by broth microdilution method; type: functional; details: dose 8 µg/ml
Acinetobacter baumannii [18] = assay: Synergistic antibacterial activity against ADC deleted Acinetobacter baumannii assessed as cefepime MIC at 4 ug/ml by broth microdilution method; type: functional; details: dose 4 µg/ml
Klebsiella pneumoniae [19] = assay: Synergistic antibacterial activity against Klebsiella pneumoniae 901/1860 producing KPC-3 assessed as meropenem MIC at 4 ug/ml by broth microdilution method; type: functional; details: dose 4 µg/ml
Pseudomonas aeruginosa [20] = assay: Synergistic antibacterial activity against Pseudomonas aeruginosa CL232 assessed as cefepime MIC at 4 ug/ml by broth microdilution method; type: functional; details: dose 4 µg/ml
Escherichia coli [21] = assay: Synergistic antibacterial activity against Escherichia coli DH10B transfected with pBC SK (-) KPC-2 assessed as cefepime MIC at 4 ug/ml by broth microdilution method; type: functional; details: dose 4 µg/ml
Klebsiella pneumoniae [22] = assay: Synergistic antibacterial activity against Klebsiella pneumoniae 729/1679 producing KPC-3 assessed as cefepime MIC at 8 ug/ml by broth microdilution method; type: functional; details: dose 8 µg/ml; method in brief: as §1
Acinetobacter baumannii [23] = assay: Synergistic antibacterial activity against Acinetobacter baumannii PR448 producing OXA-23 assessed as meropenem MIC at 4 ug/ml by broth microdilution method; type: functional; details: dose 4 µg/ml
Escherichia coli [24] = assay: Synergistic antibacterial activity against Escherichia coli DH10B transfected with pBC SK (-) PDC-3 assessed as meropenem MIC at 8 ug/ml by broth microdilution method; type: functional; details: dose 8 µg/ml; method in brief: as §1
Klebsiella pneumoniae [25] = assay: Synergistic antibacterial activity against Klebsiella pneumoniae 972/1910 producing KPC-3 assessed as meropenem MIC at 8 ug/ml by broth microdilution method; type: functional; details: dose 8 µg/ml
Escherichia coli [26] = assay: Synergistic antibacterial activity against Escherichia coli DH10B transfected with pBC SK (-) KPC-2 assessed as meropenem MIC at 4 ug/ml by broth microdilution method; type: functional; details: dose 4 µg/ml
Acinetobacter baumannii [27] = assay: Synergistic antibacterial activity against Acinetobacter baumannii PR448 producing OXA-23 assessed as cefepime MIC at 8 ug/ml by broth microdilution method; type: functional; details: dose 8 µg/ml
Method in brief: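 Broth microdilution per CLSI guidelines in frozen panels. Test compound held at fixed 8 mg/L while the partner β-lactam concentration was increased. Run in triplicate; modal MIC reported.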

Pseudomonas aeruginosa [28] = assay: Synergistic antibacterial activity against Pseudomonas aeruginosa 839 assessed as cefepime MIC at 4 ug/ml by broth microdilution method; type: functional; details: dose 4 µg/ml
Klebsiella pneumoniae [29] = assay: Synergistic antibacterial activity against Klebsiella pneumoniae 660/1568 producing KPC-3 assessed as cefepime MIC at 4 ug/ml by broth microdilution method; type: functional; details: dose 4 µg/ml; method in brief: as §1
Acinetobacter baumannii [30] = assay: Synergistic antibacterial activity against ADC deleted Acinetobacter baumannii transfected with pWH1266 producing OXA-24/40 assessed as meropenem MIC at 8 ug/ml by broth microdilution method; type: functional; details: dose 8 µg/ml
Klebsiella pneumoniae [31] = assay: Synergistic antibacterial activity against Klebsiella pneumoniae NY BS producing OXA-232 assessed as meropenem MIC at 4 ug/ml by broth microdilution method; type: functional; details: dose 4 µg/ml
Klebsiella pneumoniae [32] = assay: Synergistic antibacterial activity against Klebsiella pneumoniae 972/1910 producing KPC-3 assessed as cefepime MIC at 4 ug/ml by broth microdilution method; type: functional; details: dose 4 µg/ml
Klebsiella pneumoniae [33] = assay: Synergistic antibacterial activity against Klebsiella pneumoniae 1315/2198 producing KPC-3 assessed as meropenem MIC at 4 ug/ml by broth microdilution method; type: functional; details: dose 4 µg/ml; method in brief: as §1
Klebsiella pneumoniae [34] = assay: Synergistic antibacterial activity against Klebsiella pneumoniae 776/1742 producing KPC-2 assessed as cefepime MIC at 8 ug/ml by broth microdilution method; type: functional; details: dose 8 µg/ml
Klebsiella pneumoniae [35] = assay: Synergistic antibacterial activity against Klebsiella pneumoniae jefferson 1775 producing OXA-48 assessed as meropenem MIC at 4 ug/ml by broth microdilution method; type: functional; details: dose 4 µg/ml
Klebsiella pneumoniae [36] = assay: Synergistic antibacterial activity against Klebsiella pneumoniae NY BS producing OXA-232 assessed as cefepime MIC at 4 ug/ml by broth microdilution method; type: functional; details: dose 4 µg/ml
Klebsiella pneumoniae [37] = assay: Synergistic antibacterial activity against Klebsiella pneumoniae CAV 1636 producing OXA-181 assessed as meropenem MIC at 4 ug/ml by broth microdilution method; type: functional; details: dose 4 µg/ml

Row | Compound | MIC (Klebsiella pneumoniae [1]) [µg/mL] | MIC (Acinetobacter baumannii [2]) [µg/mL] | Ki [3] [µM] | K (Bacteria) | MIC (Klebsiella pneumoniae [4]) [µg/mL] | MIC (Acinetobacter baumannii [5]) [µg/mL] | MIC (Klebsiella pneumoniae [6]) [µg/mL] | MIC (Pseudomonas aeruginosa [7]) [µg/mL] | MIC (Acinetobacter baumannii [8]) [µg/mL] | MIC (Pseudomonas aeruginosa [9]) [µg/mL] | MIC (Escherichia coli [10]) [µg/mL] | MIC (Acinetobacter baumannii [11]) [µg/mL] | MIC (Klebsiella pneumoniae [12]) [µg/mL] | MIC (Pseudomonas aeruginosa [13]) [µg/mL] | MIC (Klebsiella pneumoniae [14]) [µg/mL] | MIC (Klebsiella pneumoniae [15]) [µg/mL] | MIC (Acinetobacter baumannii [17]) [µg/mL] | MIC (Acinetobacter baumannii [18]) [µg/mL] | MIC (Klebsiella pneumoniae [19]) [µg/mL] | MIC (Pseudomonas aeruginosa [20]) [µg/mL] | other results
1 | O=C(NNC(=O)[C@@H]1CC[C@@H]2CN1C(=O)N2OS(=O)(=O)O)[C@@H]1CCCNC1 [ZIDEBACTAM] | ≤ 0.12 | 8 | 2.3 | 3.5 10^4/M/s | ≤ 0.12 | 16 | ≤ 0.12 | 8 (≈ 20.4 µM) | 16 | > 16 | ≤ 0.12 | > 16 | ≤ 0.12 | 16 | ≤ 0.12 | ≤ 0.12 | > 16 | 0.25 | ≤ 0.12 | 16 | MIC (Pseudomonas aeruginosa [16]): 16 µg/mL; MIC (Escherichia coli [21]): ≤ 0.12 µg/mL; MIC (Klebsiella pneumoniae [22]): ≤ 0.12 µg/mL; MIC (Acinetobacter baumannii [23]): > 16 µg/mL; MIC (Escherichia coli [24]): ≤ 0.12 µg/mL; MIC (Klebsiella pneumoniae [25]): ≤ 0.12 µg/mL; MIC (Escherichia coli [26]): ≤ 0.12 µg/mL; MIC (Acinetobacter baumannii [27]): 8 µg/mL; MIC (Pseudomonas aeruginosa [28]): 2 µg/mL; MIC (Klebsiella pneumoniae [29]): ≤ 0.12 µg/mL; MIC (Acinetobacter baumannii [30]): > 16 µg/mL; MIC (Klebsiella pneumoniae [31]): ≤ 0.12 µg/mL; MIC (Klebsiella pneumoniae [32]): ≤ 0.12 µg/mL; MIC (Klebsiella pneumoniae [33]): ≤ 0.12 µg/mL; MIC (Klebsiella pneumoniae [34]): ≤ 0.12 µg/mL; MIC (Klebsiella pneumoniae [35]): ≤ 0.12 µg/mL; MIC (Klebsiella pneumoniae [36]): ≤ 0.12 µg/mL
2 | O=C(NNC(=O)[C@@H]1CC[C@@H]2CN1C(=O)N2OS(=O)(=O)O)[C@@H]1CCNC1 | ≤ 0.12 | 8 | 3.7 | 3.2 10^4/M/s | ≤ 0.12 | 16 | ≤ 0.12 | 4 (≈ 10.6 µM) | > 16 | 16 | ≤ 0.12 | > 16 | ≤ 0.12 | 4 | ≤ 0.12 | ≤ 0.12 | > 16 | 0.5 | ≤ 0.12 | 8 | MIC (Klebsiella pneumoniae [37]): ≤ 0.12 µg/mL; MIC (Escherichia coli [21]): ≤ 0.12 µg/mL; MIC (Klebsiella pneumoniae [22]): ≤ 0.12 µg/mL; MIC (Acinetobacter baumannii [23]): > 16 µg/mL; MIC (Escherichia coli [24]): ≤ 0.12 µg/mL; MIC (Klebsiella pneumoniae [25]): ≤ 0.12 µg/mL; MIC (Escherichia coli [26]): ≤ 0.12 µg/mL; MIC (Acinetobacter baumannii [27]): 8 µg/mL; MIC (Pseudomonas aeruginosa [28]): ≤ 0.12 µg/mL; MIC (Klebsiella pneumoniae [29]): ≤ 0.12 µg/mL; MIC (Acinetobacter baumannii [30]): > 16 µg/mL; MIC (Klebsiella pneumoniae [31]): ≤ 0.12 µg/mL; MIC (Klebsiella pneumoniae [32]): ≤ 0.12 µg/mL; MIC (Klebsiella pneumoniae [33]): ≤ 0.12 µg/mL; MIC (Klebsiella pneumoniae [34]): ≤ 0.12 µg/mL; MIC (Klebsiella pneumoniae [35]): ≤ 0.12 µg/mL; MIC (Klebsiella pneumoniae [36]): ≤ 0.12 µg/mL
